According to the RNAGym collection of RNA variant scans (doi:10.1126/science.aae0568):
This sample holds only a part of the variants without activity.

B1: tRNA (parent)
chain: GUUCCGUUGGCGUAAUGGUAACGCGUCUCCCUCCUAAGGAGAAGACUGCGGGUUCGAGUCCCGUACGGAACG

Variants of: B1
Assay: yeast fitness relative to wild type (ratio to wild type); higher = fitter; tRNA-Arg(CCU), competitive growth, 37 C, YPD
Summary of the method: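 Variants of the tRNA-Arg(CCU) gene, chemically synthesised with a 3% per-site mutation rate at 69 sites, were placed at the native genomic locus in Saccharomyces cerevisiae. The pooled strains were competed in YPD at 37°C for 24 hours in six parallel replicates. Gene amplicons from the start population and from each end population were read by 100-nucleotide paired-end sequencing. Darwinian fitness relative to wild type came from changes in genotype frequencies; genotypes needed ≥ 100 starting reads, and estimates < 0.5 were set to 0.5.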

Compared with G48A G56U G58A, C49U A70C is higher in yeast fitness: ≤ 0.5 for the first, 1.02 for the second.

First: U47A G50A
Second: G48A C49U C62U A69U
The yeast fitness of the first is higher: 0.831 for the first, 0.553 for the second.

Compared with C46U U59C, C46U U59G is lower in yeast fitness: 1.03 for the first, 0.962 for the second.

First: G48A C61U A65C
Second: U47C G50A G68C
The yeast fitness of the first is lower: ≤ 0.5 for the first, 0.539 for the second.

First: G48C A57G
Second: G48C A57U
The yeast fitness of the first is higher: 0.705 for the first, 0.622 for the second.

U47C C62G A65C and G48C G52C C55U cannot be ordered by yeast fitness: ≤ 0.5 for the first, ≤ 0.5 for the second.

Going from G51A C66G to G50C U54A, the yeast fitness falls from 0.704 to 0.524.

First: G51A A69C
Second: G48A C49A G67U
The yeast fitness of the first is higher: 0.979 for the first, 0.572 for the second.

Compared with G50A U59A, G50A G68A is higher in yeast fitness: 0.831 for the first, 0.915 for the second.

G48C C49A U53A G56A G58C G68C and C49U A65G G67A A69U cannot be ordered by yeast fitness: ≤ 0.5 for the first, ≤ 0.5 for the second.

Compared with U47C A65C C66G, G48A G51C C61G is higher in yeast fitness: ≤ 0.5 for the first, 1.02 for the second.

First: G48A C49G C60G
Second: U47A G51A A69G
The yeast fitness of the first is higher: 0.576 for the first, ≤ 0.5 for the second.

First: C49G A57C A70G
Second: U47C C61G A65C
The yeast fitness of the first is higher: 0.552 for the first, ≤ 0.5 for the second.

Compared with G50A C55U A65G, G50C G56C is higher in yeast fitness: ≤ 0.5 for the first, 0.614 for the second.

Going from U47C U59C to U47C A65G, the yeast fitness falls from 0.926 to 0.92.

Compared with G50U A69C, C49U G67U is lower in yeast fitness: 0.958 for the first, 0.885 for the second.

Compared with C49U G67C, C49U G56A G67A is lower in yeast fitness: 0.851 for the first, 0.593 for the second.

Going from G48A C49G to U47C C60G A69C, the yeast fitness falls from 1.05 to ≤ 0.5.

Going from G48C G68U to G48C G68C, the yeast fitness rises from 0.771 to 0.789.

Compared with C49A G67U, C49U G50C is higher in yeast fitness: 0.746 for the first, 0.815 for the second.

Compared with C49A A65C, G50A U64C is higher in yeast fitness: 0.686 for the first, 0.966 for the second.

Compared with G48A C62G C66A, C49A G50C is higher in yeast fitness: ≤ 0.5 for the first, 0.572 for the second.

Compared with G50A G58C, C49U A57U G58C is lower in yeast fitness: 1.01 for the first, ≤ 0.5 for the second.

Going from U47A A57G to G50A A57C C60G C61U, the yeast fitness falls from 0.923 to ≤ 0.5.

C49U A65G C66G and U47G U54A G58A cannot be ordered by yeast fitness: ≤ 0.5 for the first, ≤ 0.5 for the second.

Compared with C46U G68A, C46U G68U is lower in yeast fitness: 0.9 for the first, 0.857 for the second.

First: C49G G63C G68C
Second: C49U C62G C66U
The yeast fitness of the first is lower: ≤ 0.5 for the first, 0.608 for the second.

First: G48A C60G A65U
Second: U47C C66A
The yeast fitness of the first is lower: ≤ 0.5 for the first, 0.775 for the second.

First: G48A U53G
Second: G48A G52C G67C
The yeast fitness of the first is higher: 0.599 for the first, ≤ 0.5 for the second.

Going from G48A C49U G63C to C49A C61U C62G, the yeast fitness falls from 0.633 to ≤ 0.5.

Compared with G48C G52C A57C G58A C66U, U47A A65G is higher in yeast fitness: ≤ 0.5 for the first, 0.937 for the second.

Compared with C49G G68U, U47C A70G is higher in yeast fitness: 0.808 for the first, 1.03 for the second.

Compared with U47C G58C, G48C G63C A70C is lower in yeast fitness: 0.971 for the first, ≤ 0.5 for the second.

First: C49A C55U
Second: G48A A57C
The yeast fitness of the first is lower: 0.606 for the first, 0.643 for the second.

Compared with U47A U53C, G50C G51C is lower in yeast fitness: 0.7 for the first, 0.522 for the second.

First: G50A G51C C60G
Second: U47A C49U A65C
The yeast fitness of the first is lower: ≤ 0.5 for the first, 0.702 for the second.

G48A C55U A70G and G51A C61A C62G cannot be ordered by yeast fitness: ≤ 0.5 for the first, ≤ 0.5 for the second.

Going from U47C C49U G68C to C49A G63C A69G, the yeast fitness falls from 0.582 to ≤ 0.5.

First: C46U U53A
Second: G50C G56A G58A
The yeast fitness of the first is higher: 0.704 for the first, 0.64 for the second.

Compared with G48C U64G, C49G G50C C62U is lower in yeast fitness: 0.714 for the first, 0.539 for the second.

First: G48C C49U C55U
Second: G50A G51C A65C
The yeast fitness of the first is higher: 0.663 for the first, ≤ 0.5 for the second.

Compared with G50A G63A, U47A G68C is lower in yeast fitness: 0.943 for the first, 0.606 for the second.

Compared with U47A G48A A70U, G51A A70G is higher in yeast fitness: 0.748 for the first, 0.85 for the second.

Compared with C49A A65U G67A, U47G C49A A69U is higher in yeast fitness: 0.529 for the first, 0.573 for the second.

Compared with G48A A65U, U47A C49G is lower in yeast fitness: 1.02 for the first, 0.767 for the second.

First: U47A C49U
Second: C46U G67C
The yeast fitness of the first is lower: 0.913 for the first, 1.02 for the second.

First: U47A A69C
Second: G50C C62G A70U
The yeast fitness of the first is higher: 0.82 for the first, 0.606 for the second.

Going from G48C C49U to G51A C60A, the yeast fitness falls from 0.787 to 0.599.

First: G51A C60G
Second: U47A G48A
The yeast fitness of the first is lower: 0.596 for the first, 0.867 for the second.

Compared with C49A C60G A70C, C49U A69U is higher in yeast fitness: ≤ 0.5 for the first, 1.01 for the second.

Going from G50A A57U to G50A A57G, the yeast fitness rises from 0.6 to 0.944.

C49A G51C U59A and G48C U54G C55U cannot be ordered by yeast fitness: ≤ 0.5 for the first, ≤ 0.5 for the second.

Compared with C49G C66A, C49G G52A C61G is lower in yeast fitness: 0.654 for the first, 0.534 for the second.

Going from G48C G67C to G50A G51A, the yeast fitness rises from 0.563 to 0.645.

Compared with C49U U53C A69C, G48C G51C is lower in yeast fitness: 0.597 for the first, 0.591 for the second.

First: C49G C55A
Second: G48A G52A
The yeast fitness of the first is lower: 0.619 for the first, 0.976 for the second.

Compared with G50C A69U, G50C A69C is lower in yeast fitness: 0.833 for the first, 0.67 for the second.

Going from G50A C61A to C49A G51A C55A C60A, the yeast fitness falls from 0.744 to ≤ 0.5.

Going from U47C U53C to C49G G56A G63A, the yeast fitness falls from 0.795 to 0.584.

Compared with G48C C62A, U47G G68C is lower in yeast fitness: 0.771 for the first, 0.563 for the second.

First: C49U A57G
Second: U47C G52A
The yeast fitness of the first is higher: 0.865 for the first, 0.724 for the second.

First: C49A G52C
Second: G48C G63A A65G
The yeast fitness of the first is lower: 0.527 for the first, 0.71 for the second.

Compared with C46U U54C, G48A U54G is lower in yeast fitness: 0.717 for the first, 0.686 for the second.

Compared with G51A C60U C61U A65G A69C, G48A C55U is higher in yeast fitness: 0.594 for the first, 0.661 for the second.

Compared with G50U C66U, C49G U54C is higher in yeast fitness: 0.96 for the first, 1.01 for the second.

Going from C49A A70C to C49A A57U, the yeast fitness falls from 0.743 to 0.55.

First: C49G C60U C62U U64A
Second: U47A C62G
The yeast fitness of the first is lower: ≤ 0.5 for the first, 0.856 for the second.

Going from C49G A65C to C49U G58A A65G, the yeast fitness rises from 0.733 to 1.

First: G50C C61A
Second: G48A G68A
The yeast fitness of the first is lower: 0.544 for the first, 0.998 for the second.

Going from C49G G52A A57C to C49U C60U A69C, the yeast fitness rises from ≤ 0.5 to 0.566.

Compared with G50C C55U A69G, C49A C60A is lower in yeast fitness: 0.554 for the first, 0.52 for the second.

First: G50C C60G
Second: C49G G63C A69U
The yeast fitness of the first is lower: ≤ 0.5 for the first, 0.651 for the second.

First: G48C C61U
Second: U47C G48A
The yeast fitness of the first is lower: 0.733 for the first, 0.96 for the second.

First: C49U U59C C61U
Second: C49A G56A A57U
The yeast fitness of the first is higher: 0.618 for the first, ≤ 0.5 for the second.

First: G48C A70G
Second: G48C A70C
The yeast fitness of the first is higher: 0.901 for the first, 0.784 for the second.

Compared with G48A C62G, U47C G58U A65U is lower in yeast fitness: 0.951 for the first, 0.511 for the second.

First: U47C C60G
Second: U47C C60U
The yeast fitness of the first is lower: 0.651 for the first, 0.722 for the second.

Compared with C49A C60U G68C, G48A A69U is higher in yeast fitness: ≤ 0.5 for the first, 0.961 for the second.

Compared with G50C C55A, C49G G51A is higher in yeast fitness: 0.619 for the first, 0.637 for the second.

Compared with C49U C55G, G48A C61G C62U is lower in yeast fitness: 0.885 for the first, ≤ 0.5 for the second.

First: U47C A57C
Second: C49U C55G G63A
The yeast fitness of the first is higher: 0.524 for the first, ≤ 0.5 for the second.

Going from G50C G52A C61G to G50A C60A, the yeast fitness falls from 0.722 to 0.581.

Going from G50C G67A to C49U U54G C61U, the yeast fitness falls from 0.816 to ≤ 0.5.

For G51A G56A U59C, the yeast fitness was 0.565.
